We go through one compound from ChEMBL document CHEMBL5357047, “The development of thymol-isatin hybrids as broad-spectrum antibacterial agents with potent anti-MRSA activity” (RSC Med Chem, 2024).

Common to all, as to assay type: functional
One assay has as its system Escherichia coli. The assay is described as follows: Antibacterial activity against Escherichia coli MTCC 119 assessed as inhibition of bacterial growth at 50 uM measured after 48 hrs by agar well diffusion method. The following applies: read-out: IZ. On the technique in general: A growth-free zone around the sample is the usual read-out of agar diffusion tests.
Assay [1] concerns Staphylococcus epidermidis. The assay is described as follows: Bactericidal activity against Staphylococcus epidermidis MTCC 435 assessed as inhibition of bacterial growth measured after 48 hrs by agar plate method. The method in brief: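 MBC: 10 μL from wells showing no INT colour change after broth microdilution subcultured on drug-free Mueller Hinton agar, 48 h at 37 °C aerobically; lowest concentration with no visible growth taken as MBC (μM). Triplicate.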

In assay [2] the test system is Staphylococcus aureus. The assay is described as follows: Antibacterial activity against Methicillin-resistant Staphylococcus aureus ATCC 33591 assessed as inhibition of bacterial growth at 50 uM measured after 48 hrs by agar well diffusion method. The following applies: read-out: IZ. In outline: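 Agar well diffusion on Mueller Hinton agar seeded with bacteria at 0.5 McFarland. […] Incubated 48 h at 37 °C aerobically; zone of inhibition diameter (mm) measured. Triplicate.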

The test system of assay [3] is Staphylococcus aureus. The assay is described as follows: Antibacterial activity against clinically isolated Methicillin-resistant Staphylococcus aureus assessed as inhibition of bacterial growth at 50 uM measured after 48 hrs by agar well diffusion method. The settings on record: read-out: IZ.
The next assay relates to Enterococcus faecalis. The assay is described as follows: Antibacterial activity against clinically isolated Enterococcus faecalis RBRJ015 assessed as inhibition of bacterial growth at 50 uM measured after 48 hrs by agar well diffusion method. The settings on record: read-out: IZ.
Assay [4] has as its system Staphylococcus aureus. Kind of assay: Anti-biofilm activity against Methicillin-resistant Staphylococcus aureus assessed as mean thickness of biofilm at 1XMIC measured after 48 hrs by crystal violet staining based phase contrast microscopy (reference value: 15.03+/-1.63 um).
Assay [5] concerns Staphylococcus aureus. The assay is described as follows: Bactericidal activity against Methicillin-resistant Staphylococcus aureus ATCC 33591 assessed as inhibition of bacterial growth measured after 48 hrs by agar plate method. The method in brief:
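MBC: aliquots from microdilution wells without colour change subcultured on drug-free Mueller Hinton agar, 48 h at 37 °C aerobically. MBC is the lowest concentration with no visible growth. Triplicate.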

Assay [6] has as its system Staphylococcus aureus. Kind of assay: Anti-biofilm activity against Methicillin-resistant Staphylococcus aureus assessed as reduction in biofilm formation at 1XMIC measured after 48 hrs by crystal violet staining based analysis. In outline:
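Non-adherent cells washed off with water, stained with 0.5% crystal violet 30 min at 25 °C, dye eluted with 95% ethanol, OD 545 nm. Reported as % reduction versus untreated control. Triplicate.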

In the next assay the test system is Enterobacter cloacae. The assay is described as follows: Antibacterial activity against clinically isolated Enterobacter cloacae RBRJ017 assessed as inhibition of bacterial growth at 50 uM measured after 48 hrs by agar well diffusion method. The settings on record: read-out: IZ.
Assay [7] concerns Staphylococcus aureus. Kind of assay: Anti-biofilm activity against Methicillin-resistant Staphylococcus aureus assessed as biofilm volume/area at 1/2XMIC measured after 48 hrs by crystal violet staining based phase contrast microscopy (reference value: 18.37 +/-1.14 um3/um2).

Values after ≈ are worked out from the molar mass of the structure shown.

Usually MBC stands for the smallest concentration meeting the test's criterion for killing. On to `Cc1ccc(C(C)C)c(OCc2cn(CCCN3C(=O)C(=O)c4ccccc43)nn2)c1`, for which the zone of inhibition at 50 µM with Escherichia coli worked out at 22.1 mm; in the assay on Staphylococcus aureus [2], 27.5 mm; with Staphylococcus aureus [3] it was 28.8 mm; in the assay on Enterococcus faecalis, 20.2 mm; with Enterobacter cloacae it was 19.2 mm. Moreover, the minimal bactericidal concentration (MBC) (in assay [1]; in the assay with Staphylococcus aureus [5]) was 7.8 µM (≈ 3.26 µg/mL) in each case. Besides, the results for the Activity in the assay with Staphylococcus aureus [4] and in the assay with Staphylococcus aureus [7] were 1.11 um and 3.48 um3/um2, respectively. Besides, the “inhibition (INH)” value with Staphylococcus aureus [6] worked out at 89.63%.
